# OXTR agonist: human OXTR agonism; P30559; CHO-OTR cells, Fluo-8 calcium fluorescence; normalized: DMSO 0%, oxytocin 100%; activation, % at 3 µM; 320,000 tested, 0.32% active; AID 2435;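 active = activation above the mean of all tested compounds plus 3 SD, cutoff set per screening run, cut at about 20% in these data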;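 also: peak over basal fluorescence ratio from a 100 s FLIPR kinetic read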
# Target sequence (P30559 whole entry, looked up): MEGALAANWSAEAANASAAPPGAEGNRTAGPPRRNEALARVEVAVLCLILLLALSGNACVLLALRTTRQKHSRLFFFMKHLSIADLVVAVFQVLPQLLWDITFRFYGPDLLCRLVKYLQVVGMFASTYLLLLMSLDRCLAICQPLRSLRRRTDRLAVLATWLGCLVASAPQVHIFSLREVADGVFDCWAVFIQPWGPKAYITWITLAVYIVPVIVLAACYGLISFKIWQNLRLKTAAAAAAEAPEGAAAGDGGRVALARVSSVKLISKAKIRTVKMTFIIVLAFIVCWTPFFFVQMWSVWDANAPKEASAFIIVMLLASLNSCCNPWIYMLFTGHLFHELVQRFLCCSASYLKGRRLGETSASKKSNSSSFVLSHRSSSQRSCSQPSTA
# TAAR1 agonist: agonists of human TAAR1 | CHO RD-HGA16 TAAR1, Fluo-8 calcium fluorescence; vehicle wells 0%, saturating PEA agonist 100% | activation, % at 3 µM | 360,000 tested, 0.99% active;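 active = activation above the mean activation of all test compounds in the run plus 3 SD, cut at about 38% in these data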
#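 System: CHO-derived RD-HGA16 cells with stable Gα16 and human TAAR1. Times: 17-24 h plating, Fluo-8 75 min 37 °C, 30 min RT. Measured by: calcium-sensitive Fluo-8 signal, excitation 470-495, emission 515-575 nm. Read-out basis: % activation relative to PEA EC100 response. Control set: DMSO and PEA EC100. Repeats: no replicates (n 1).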
# V1aR counter: V1a receptor agonism, counter-screen for OXTR agonists; CHO-V1R cells, Fluo-8 calcium fluorescence, agonist mode; 0% DMSO, 100% 3 nM vasopressin; AID 2797; 320,000 tested, 0.25% active; activation, % at 3 µM; P37288;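 active = activation above the mean activation of all tested compounds plus 3 SD, per screening run, cut at about 20% in these data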;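 also: signal is peak over basal fluorescence ratio across a 100 second FLIPR read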
# OXTR potentiate: potentiators of human oxytocin receptor | P30559 | CHO-OTR cells, Fluo-8 calcium fluorescence, potentiator mode; 0% = oxytocin EC15, 100% = EC100 | activation, % at 3 µM | 320,000 tested, 0.061% active;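 active = activation above that plate's cutoff, the mean activation of tested compounds plus 3 SD, cut at about 6.6% in these data, passing the limit was not always enough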;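 also: 100% uses oxytocin at 75 nM as the full agonist control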
#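 Material: human OTR in CHO cells. Compound: 3.0 µM, one dose. Timing: compound 6 min at room temperature before oxytocin, 100 s read. Evaluation: % activation of max/min ratio relative to oxytocin controls. Replication: single well per compound, singlicate. Signal: Fluo-8 calcium dye fluorescence.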
# TAAR1 antag: antagonists of human TAAR1; Q96RJ0; CHO RD-HGA16 TAAR1, Fluo-8 calcium fluorescence, antagonist; inhibition, % at 3 µM; 360,000 tested, 1.5% active; AID 624466;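 active = inhibition above a per-plate cutoff, the mean inhibition of test compounds on that plate plus 3 SD, cut at about 49% in these data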;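 also: 0% = DMSO plus EC80 beta-PEA response and 100% = DMSO alone without agonist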
#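 System: RD-HGA16 CHO cells with stable hTAAR1 and Gα16 | Probe or stimulus: EC80 β-phenethylamine stimulus | Dosing: 3 µM, single point | Times: Dye loading 75 min at 37 °C, then 30 min room temperature | Measured by: Fluo-8 calcium-sensitive fluorescence | Read-out basis: % inhibition of agonist calcium response | Replicates: n of 1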
# * hit, by the source's call; . = not tested or not shown. Compounds with a hit are over-represented: about 2.3% of the library has one in this group of screens.
SMILES,OXTR agonist,TAAR1 agonist,V1aR counter,OXTR potentiate,TAAR1 antag
COc1ccc(-c2csc(NC(=O)Cc3ccccc3F)n2)cc1OC,2,10,7,-16,34
Cc1ccc(-c2cc(C(=O)N3CCN(c4ncccn4)CC3)c3cc(Br)ccc3n2)o1,0,24,0,-4,59*
COc1ccc(-c2cc(C(=O)Nc3cc(OC)cc(C(=O)Nc4cccc(C(F)(F)F)c4)c3)[nH]n2)cc1,4,10,3,-15,55*
COC(=O)CCN(Cc1cccc(OC)c1OC)S(=O)(=O)c1ccccc1Br,.,0,.,.,-17
COc1ccc(-c2nc(N3CCCCCC3)sc2C(=O)c2ccccc2)cc1,6,42*,2,-14,80*
COc1ccc(CNc2nc3ccccc3n2CCN2CCCCC2)cc1,-1,-1,0,-4,-8
Cc1ccc(NC(=O)COC(=O)C2(c3ccc(Cl)cc3)CCCC2)cc1,2,10,3,-12,58*
CC(C)c1ccc(OCC(O)CNC(C)c2ccccc2)cc1 (centres undefined),17,57*,13,-21,-4
COc1ccc(CCNC(=O)Cn2cnc3sc(C)c(-c4ccc(F)cc4)c3c2=O)cc1OC,20*,54*,23*,-36,11
O[C@@H](CNC[C@H](O)c1ccccc1)c1ccccc1,-1,19,0,-16,-24
O=C1NC[C@H](CCCCN2C[C@H](Cc3ccc(O)cc3)N(CC3CCCCC3)C(=O)C2=O)N(CC2CCCCC2)C1=O,.,0,.,.,2
CN(C)S(=O)(=O)c1cccc(C(=O)OCC(=O)Nc2sccc2C(N)=O)c1,18,41*,10,-25,75*
Nc1nonc1-n1nnc(C(=O)N/N=C/c2ccncc2)c1-c1cccs1,2,10,2,-8,-9
COc1cccc(/C=N/n2c(N)c(S(=O)(=O)c3cccs3)c3nc4ccccc4nc32)c1,1,7,0,-2,-6
Cc1cccc(C)c1OCC(=O)NNC(=S)NC(=O)C1CC1,3,48*,2,1,19
C=CCN1[C@H](COCc2ccccc2)C=CS1(=O)=O,.,0,.,.,-5
COc1cc2c(cc1NC(=O)CN1C(=O)NC3(CCc4ccccc43)C1=O)oc1ccccc12 (centres undefined),3,8,0,-20,50*
CN(C)c1cc(Nc2ccc(O)cc2)c([N+](=O)[O-])c2nonc12,2,0,1,1,-2
CCOC(=O)C1CCCN(CC(=O)c2ccc(F)cc2)C1 (centres undefined),0,57*,-1,-8,54*
CCN(CC)CCNC(=O)c1ccc(Cl)c(S(=O)(=O)Nc2ccccc2OC)c1,2,8,0,2,9
C#CCOCCOCCOCCNc1nc(N2CCN(C(=O)CCCCCCCCCCNC(=O)[C@H]([C@@H](C)CC)n3cc(CCCCCN)nn3)CC2)nc(N2CCN(C(=O)CCCCCCCCCCNC(=O)[C@@H]([C@H](C)CC)n3cc(CCCCCN)nn3)CC2)n1,19,.,27*,-16,.
CCOC(=O)[C@]12CCCC=C1N(CCc1ccc(OC)c(OC)c1)C(=O)[C@H](CC(=O)N1CCCCC1)C2,.,1,.,.,-4
CNC(=O)c1ccc(NC(=O)Nc2ccccc2)cc1,1,40*,1,1,10
CCCCN(C)CCN1C(=O)C2C(C(=O)Nc3ccc(OC)cc3)C3C=CC2(O3)C1C(=O)NC1CCCCC1 (centres undefined),-1,3,-1,-4,-16
CCOC(=O)CSCC(=O)Nc1nnc(-c2cccc([N+](=O)[O-])c2)s1,0,2,0,-5,-8
SMILES,OXTR agonist,TAAR1 agonist,V1aR counter,OXTR potentiate,TAAR1 antag
CC1=NNC(=O)/C1=C\c1cn(-c2ccccc2)nc1-c1cccs1,4,37,2,-15,86*
Cc1ccc(S(=O)(=O)N2CC3(O)CN(C(=O)OC(C)C)N(C(=O)OC(C)C)CC3(OC(=O)NCC3CCCCC3)C2)cc1 (centres undefined),.,5,.,.,45
O=C1/C(=C\c2c(NCCOCCO)nc3ccccn3c2=O)SC(=S)N1Cc1ccco1,40*,41*,56*,-27,62*
CC(=O)c1ccc(OC(C)c2nc3ccccc3s2)cc1 (centres undefined),-2,-2,-1,-18,-1
COc1cccc(CC(=O)NN2C(=O)NC3(CCCCC3)C2=O)c1,1,-1,1,-8,6
COc1cccc(/C=C2\Sc3ccc(C(=O)NCc4cccnc4)cc3N(C)C2=O)c1,2,2,5,-6,21
CC(Sc1nc(N)cc(=O)[nH]1)C(=O)NCC(=O)Nc1ccc(F)c(F)c1F (centres undefined),1,7,0,-1,-5
Nc1ccc(-c2c3ccc(=O)cc-3oc3cc(O)ccc23)c(C(=O)O)c1,167*,.,206*,-13,.
COc1ccc2[nH]c3c(N4CCC(O)(c5cccc(C(F)(F)F)c5)CC4)ncnc3c2c1,0,14,2,-16,51*
CCOCCn1ccc2c(OCC(=O)Nc3ccccc3OC)cccc2c1=O,-3,10,-1,-15,58*
OCCCc1nc2n(n1)C(c1cccs1)C=C(c1ccccc1)N2 (centres undefined),82*,.,50*,-12,.
Cn1cnc2ncnn2c1=S,.,2,.,.,-19
OCCNc1nc(Nc2ccc(Br)cc2)nc2ccccc12,7,65*,6,-26,60*
CC(=O)c1c(C)[nH]c(C(=O)CSc2nc3ccccc3n2C)c1C,13,24,8,-28,55*
COc1ccc2oc(C(=O)OCC(=O)N3CC(C)CC(C)C3)c(C)c2c1 (centres undefined),-2,3,-1,7,16
O=C(NCc1nc2ccccc2[nH]1)C1=C[C@H](c2csc3ccccc23)C[C@H](OCc2ccc(CO)cc2)O1,0,15,3,-22,49*
COc1cc(-c2noc(C)c2/C=C/c2ccc(C(=O)O)cc2)cc(OC)c1OC,-1,34,0,-7,-4
NNc1nc2c(Cl)ccc(Cl)c2s1,0,39*,1,-3,6
COC(=O)c1c(C)oc2ccc(N(C(=O)c3ccncc3)S(=O)(=O)c3ccc4ccccc4c3)cc12,3,2,7,-1,50*
CSC1=NC2(CC(c3ccccc3)Oc3cc(O)ccc32)CC(C)(C)N1 (centres undefined),21*,30,42*,-21,7
COc1ccc(OCCCC(=O)N(C)CC(=O)Nc2c(C)cccc2C)cc1,0,0,0,-7,-6
O=C(COC(=O)/C=C/c1ccco1)NCCc1ccccc1,0,39*,0,-5,47
CC(=O)n1cc([C@H]2C=C(C(=O)N3CCN(Cc4ccc5c(c4)OCO5)CC3)O[C@@H](OCc3ccc(CO)cc3)C2)c2ccccc21,5,16,4,-14,67*

# Compound activity: PubChem, The Scripps Research Institute Molecular Screening Center
